Experimental data reported in ChEMBL document CHEMBL5674889, “Enhanced JunD/RSK3 signalling due to loss of BRD4/FOXD3/miR-548d-3p axis determines BET inhibition resistance” (2020).
Calls of active or inactive are those of the source. No cut-off for these calls is given here.

How the values were obtained:
MDA-MB-231 [1] = assay: Effect on human MDA-MB-231 cells assessed as miR-548d-5p expression at 1 uM by real-time PCR analysis; type: functional, cell-based
MDA-MB-231 [2] = assay: Effect on JUND dependent RPS6KA2 transcription in human JUND-knockdown MDA-MB-231 cells assessed reduction in transcription level at 1 uM by EMSA analysis; type: functional, cell-based
BT-549 [3] = assay: Antiproliferative activity in human BT-549 cells assessed as cell growth in the presence of gefitinib at 1 uM by CellTiter-Glo luminescent cell viability assay; type: functional, cell-based
Method in brief: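 BLBC cells seeded at 3000/well, adhered overnight, then exposed to JQ1 (1 μM) with or without an EGFR inhibitor (1 μM) for 48 h; control and RPS6KA2-shRNA clones tested. Viability by CellTiter-Glo luminescence, background-subtracted and normalized to DMSO-treated control; triplicates, mean ± SD, one-way ANOVA against JQ1 alone.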

[4] = molecular target: T1, Transcription factor JunD (Homo sapiens) (UniProt P17535); assay: Binding affinity of JunD in human BT-549 cells assessed RPS6KA2 expression at 1 uM for 24 hrs by ChIP analysis; type: cell-based
T1 sequence (whole entry): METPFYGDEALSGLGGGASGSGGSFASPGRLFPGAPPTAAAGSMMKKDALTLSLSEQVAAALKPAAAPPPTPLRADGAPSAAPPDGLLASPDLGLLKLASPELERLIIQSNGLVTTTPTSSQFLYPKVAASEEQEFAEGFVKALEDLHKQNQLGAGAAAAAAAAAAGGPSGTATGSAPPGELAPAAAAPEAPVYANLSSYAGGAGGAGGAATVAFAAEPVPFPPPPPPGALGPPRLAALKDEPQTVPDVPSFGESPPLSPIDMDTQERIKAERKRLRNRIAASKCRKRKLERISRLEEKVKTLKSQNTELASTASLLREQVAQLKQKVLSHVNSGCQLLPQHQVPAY

MDA-MB-231 [5] = assay: Antiproliferative activity in human RPS6KA2-knockdown MDA-MB-231 cells assessed as inhibited cell growth at 1 uM for 48 hrs by CCK-8 assay; type: functional, cell-based
BT-549 [6] = assay: Antiproliferative activity in human FOXD3-knockdown BT-549 cells assessed as cell growth at 1 uM by CCK-8 assay; type: functional, cell-based
MDA-MB-231 [7] = assay: Effect on human MDA-MB-231 cells assessed as JunD protein expression in the presence of miR-548d-3p at 1 uM by Western blot analysis; type: functional, cell-based
BT-549 [8] = assay: Downregulation of miR-548d-3p expression in human BT-549 cells at 1 uM by real-time PCR analysis; type: functional, cell-based
MDA-MB-231 [9] = assay: Induction of apoptosis in human MDA-MB-231 cells over expressing RSK3 assessed as necrotic cells at 1 uM by Annexin V-FITC flow cytometric analysis (reference value: 3.51%); type: functional
Method in brief: (§1)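 Stable clones (vector, RSK3-overexpressing or RPS6KA2-knockdown) treated ± JQ1 1 μM. Cells washed twice in PBS, resuspended at 1 × 10^6 cells/ml in binding buffer, stained with Annexin V-FITC and propidium iodide for 10 min at room temperature in the dark, then read by flow cytometry. Three independent experiments; one-way ANOVA.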

BT-549 [10] = assay: Antiproliferative activity in human BT-549 cells assessed as cell growth in the presence of miR-548d-3p inhibitor at 1 uM by CCK-8 assay; type: functional, cell-based
Method in brief: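 BLBC cells transfected with miR-548d-3p mimic or inhibitor, with or without JQ1; growth read by CCK-8 assay relative to DMSO-treated control, seeded at 3000/well. Triplicates, mean ± SD, one-way ANOVA.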

BT-549 [11] = assay: Effect on human RPS6KA2-knockdown BT-549 cells assessed as RSK3 protein expression at 1 uM by Western blot analysis; type: functional, cell-based
MCF7 = assay: Antiproliferative activity in human FOXD3-overexpressing MCF7 cells assessed as cell growth at 1 uM by CCK-8 assay; type: functional, cell-based
BT-549 [12] = assay: Effect on human RPS6KA2-knockdown BT-549 cells assessed as inhibition tumor sphere formation at 1 uM by Tumor sphere assay; type: functional, cell-based
MDA-MB-231 [13] = assay: Antiproliferative activity in human MDA-MB-231 cells assessed as inhibited cell growth at 1 uM by CCK-8 assay; type: functional, cell-based
BT-549 [14] = assay: Antiproliferative activity in human RPS6KA2-knockdown BT-549 cells assessed as cell viability at 1 uM for 48 hrs by CellTiter-Glo luminescent cell viability assay; type: functional, cell-based
Method in brief: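 CellTiter-Glo viability: stable overexpressing or shRNA clones (puromycin 1.0 μg/ml selection) seeded 3000 cells/well, adhered overnight, then exposed to 1 μM for 48 h. Luminescence is background-subtracted and normalised to DMSO-treated control. Triplicates, mean ± SD, one-way ANOVA. MDA-MB-231 cells are kept in DMEM and BT549 in RPMI-1640, each with 10% FBS.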

BT-549 [15] = assay: Effect on human RPS6KA2 knockdown BT-549 cells assessed as RSK3 protein expression at 1 uM for 24 hrs by Western blot analysis; type: functional, cell-based
MDA-MB-231 [16] = assay: Induction of apoptosis in human MDA-MB-231 cells expressing vector control assessed as viable cells at 1 uM by Annexin V-FITC flow cytometric analysis (reference value: 91.91%); type: functional; conditions: read-out: Activity; method in brief: as §1
MDA-MB-231 [17] = assay: Antiproliferative activity in human FOXD3-knockdown MDA-MB-231 cells co-silenced with shRNA of RPS6KA2 assessed as cell growth at 1 uM by CCK-8 assay; type: functional, cell-based
MDA-MB-231 [18] = assay: Antitumor activity against human MDA-MB-231 cells xenografted in BALB/c nude mouse assessed as reduction in tumor weight at 35 mg/kg/day, sc administered every 2 days; type: functional, organism-based; conditions: time 2.0 day
Method in brief: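 Female BALB/c nude mice aged 4–6 weeks received 1 × 10^6 MDA-MB-231 control or knockdown cells subcutaneously, n = 7 per group. Dosing at 35 mg/kg every 2 days began at an average tumour volume of 90 mm3. Tumours were weighed after 25 days.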

BT-549 [19] = assay: Antiproliferative activity in human BT-549 cells assessed as cell growth inhibition for 48 hrs in the presence of […] at 1 uM by CCK-8 assay; type: functional, cell-based
BT-549 [20] = assay: Effect on induction of RPS6KA2 transcription in human BT-549 cells assessed as enhanced luciferase activity at 1 uM for 6 hrs by Luciferase reporter assay; type: functional, cell-based
Method in brief: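 Control or JunD-shRNA BLBC cells were transfected with the RPS6KA2 enhancer luciferase reporter (FuGene 6, 24 h) and then treated with DMSO or JQ1 1 μM for 6 h. Dual-luciferase read-out given as fold induction over vector control. Three experiments in triplicate.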

[21] = molecular target: T1, Transcription factor JunD (Homo sapiens); assay: Binding affinity to JunD in human MDA-MB-231 cells assessed RPS6KA2 expression at 1 uM for 24 hrs by ChIP analysis; type: cell-based
BT-549 [22] = assay: Antiproliferative activity in human BT-549 cells assessed as inhibition of cell growth at 1 uM by CCK-8 assay; type: functional, cell-based
MDA-MB-231 [23] = assay: Induction of apoptosis in human MDA-MB-231 cells in the presence of osimertinib at 1 uM by flow cytometry analysis; type: functional, cell-based
Method in brief: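 Cells given JQ1 and/or osimertinib, then stained with Annexin V-FITC plus propidium iodide (10 min, room temperature, dark; 1 × 10^6 cells/ml in binding buffer after two PBS washes) and analysed by flow cytometry; one-way ANOVA.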

## Cc1sc2c(c1C)C(c1ccc(Cl)cc1)=N[C@@H](CC(=O)OC(C)(C)C)c1nnc(C)n1-2
MDA-MB-231 [1]
  Activity: Active
MDA-MB-231 [2]
  Activity: Active
BT-549 [3]
  Activity: Active
[4]
  Activity: Active
MDA-MB-231 [5]
  Activity: Active
BT-549 [6]
  Activity: Active
MDA-MB-231 [7]
  Activity: Active
BT-549 [8]
  Activity: Active
MDA-MB-231 [9]
  Activity: 1.67%
BT-549 [10]
  Activity: Active
BT-549 [11]
  Activity: Active
MCF7
  Activity: Active
BT-549 [12]
  Activity: Active
MDA-MB-231 [13]
  Activity: Active
BT-549 [14]
  Activity: Active
BT-549 [15]
  Activity: Active
MDA-MB-231 [16]
  viability at 1 µM: 76.7%
MDA-MB-231 [17]
  Activity: Active
MDA-MB-231 [18]
  Activity: Active
BT-549 [19]
  Activity: Active
BT-549 [20]
  Activity: Active
[21]
  Activity: Active
BT-549 [22]
  Activity: Active
MDA-MB-231 [23]
  Activity: Active
